Three compounds from article PMC11951139 (Journal of Agricultural and Food Chemistry, 2025) can be followed below.

In one test the target is DmATG8a (Drosophila melanogaster, UniProt Q9W2S2). Nature of the test: Microscale thermophoresis. In kind it is binding. As to conditions: for Kd: Kd value (binding affinity with DmATG8a), MST, fluorescently labeled DmATG8a. A digest of the protocol: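 Wild-type DmATG8a expressed from pET-32a in E. coli BL21(DE3), induced with 1 mM IPTG at 20 °C for 16 h. Purified by His-tag affinity, TEV tag removal and size exclusion in 20 mM Tris-HCl, 300 mM NaCl, pH 7.5. Protein labelled with RED-NHS dye. Test compounds and tryptophan run as 16-point dilutions from 0.06 to 2000 μM, 5 min in the dark, then MST on a Monolith NT.115.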
Sequence of DmATG8a (Q9W2S2 1-121): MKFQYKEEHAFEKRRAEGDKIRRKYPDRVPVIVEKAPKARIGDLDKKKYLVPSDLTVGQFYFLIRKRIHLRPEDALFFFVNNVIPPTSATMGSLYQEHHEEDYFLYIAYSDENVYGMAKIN

The subject of test [1] is D. melanogaster adult flies. The test is described as follows: Insecticidal activity, combined gastric poisoning and contact method. It counts as in vivo, Drosophila melanogaster. Conditions: for insecticidal activity: 500 μg/mL, adult flies, mortality after 24 h. Put shortly: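 Adult fruit flies, about twenty 2-day-old per dish. Apple slices soaked 1 min in test solution, then placed in the Petri dish, combining ingestion and contact exposure. Triplicate per treatment, with water as negative and avermectin as positive control. Held at 24 ± 1 °C, 75 ± 5% RH, 16 h light:8 h dark. Mortality scored at 24 h by gently touching insects with a brush.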

For a further test, the system named is DmATG8a^K48A. Nature of the test: MST binding to the DmATG8a K48A mutant. Details: species or system Drosophila melanogaster. As to conditions: 25 °C. Put shortly: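 K48A point mutant of DmATG8a made by site-directed mutagenesis in pET-32a. Expressed and purified as for wild type: E. coli BL21(DE3), His-tag affinity, TEV cleavage, desalting. Binding of the test indole assessed by microscale thermophoresis with fluorescently labelled protein.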

The structures appear in SMILES notation. “Also recorded” adds a separate entry of the source.

Broadly, the Kd is the constant that tells how readily two partners part at equilibrium. High values mean weaker binding, low ones tighter binding. The compound `N[C@@H](Cc1c[nH]c2ccccc12)C(=O)O` [tryptophan, reference compound] displayed a Kd on DmATG8a of 67 µM.
In general, LC50 refers to the concentration that kills 50% of the test population. In general, mortality refers to the share of the test organisms that died. With `CC[C@H](C)[C@H]1O[C@]2(C=C[C@@H]1C)C[C@@H]1C[C@@H](C/C=C(\C)[C@@H](O[C@H]3C[C@H](OC)[C@@H](O[C@H]4C[C@H](OC)[C@@H](O)[C@H](C)O4)[C@H](C)O3)[C@@H](C)/C=C/C=C3\CO[C@@H]4[C@H](O)C(C)=C[C@@H](C(=O)O1)[C@]34O)O2` [avermectin], in test [1], the insecticidal activity worked out at 100%. In test [1] (Drosophila melanogaster, 24 h), the LC50 came to 30.5 mg/L and the mortality at 15 µg/mL came to 33%.
Consider `Fc1ccc2cc[nH]c2c1` [6-fluoroindole], for which, in test [1], the insecticidal activity worked out at 100%. Also, the 50% lethal concentration (LC50) in test [1] (Drosophila melanogaster, 24 h) was 169 mg/L. The “binding to DmATG8a^K48A” value in the test on DmATG8a^K48A is “no affinity; also recorded: no binding”. For the same compound, on DmATG8a (Kd of 6-fluoroindole versus Kd of tryptophan), the “fold lower Kd than tryptophan” value is listed as “approximately 19 fold”. This compound also displayed a Kd on DmATG8a of 3.54 µM.
